Measurements reported in article PMC2753403 (Journal of the American Chemical Society, 2009).
Several values for one entry are separate records, joined by “and”; a condition that tells them apart may be missing. Identical values can stand only once. Like-named read-outs stand apart in the source and are kept apart here.

What was measured:
MDA-MB-231 cells = test: Matrigel invasion assay; type: cell-based, human; settings: 24 hours treatment, up to 10 μM
MCF-7 = MCF-7 cell growth inhibition; type: cell-based; settings: Homo sapiens, MCF7, 96 h, read-out: IC50, tumor cell growth inhibition
Procedure, shortened: (§1)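 Cells were grown in RPMI-1640 with 10% FBS and 2 mM L-glutamine at 37°C, 5% CO2, 100% humidity, and seeded at 5,000 cells/well. Test compound came from 0.01 M water stocks as a half-log serial dilution series (0.316 mM to 0.1 pM) prepared before addition. Plates ran 4 days, then MTT dose-response.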

mouse fetal metatarsal = test: Mouse fetal metatarsal 45Ca2+ release inhibition assay; settings: read-out: IC50, 45Ca2+ release inhibition
[1] = 14C-labelled olpadronate displacement bone-binding model; settings: fetal mouse metatarsals, Figure 8b
SK-ES-1 sarcoma cells = test: SK-ES-1 sarcoma mouse xenograft; type: in vivo; settings: athymic nude mice, 5 μg daily intraperitoneal, 30 days
Procedure, shortened: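 Four 6-week-old athymic nude mice each received 1.5×10^7 human SK-ES-1 cells subcutaneously in the right flank. Treatment was daily intraperitoneal test compound (5 μg) for 30 days, or physiological saline. Tumor diameters and body weight were measured weekly, and volume = (smallest diameter)2 × (largest diameter)/2. Statistics used one-way ANOVA with Fisher's PLSD, with p < 0.05 taken as significant.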

breast cancer patients = settings: Phase III, 1803 breast cancer patients, zoledronate (+hormone) therapy; cited from earlier work
[2] = test system: human tumor cell lines: MCF-7, NCI-H460 and SF-268; test: FOH/GGOH rescue of cell growth inhibition; type: cell-based; settings: for rescue from growth inhibition by GGOH: 20 μM GGOH added; for rescue from growth inhibition by FOH: 20 μM FOH added
Procedure, shortened: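 Cells were grown in RPMI-1640 with 10% FBS and 2 mM L-glutamine at 37°C, 5% CO2. They were seeded at 5,000 cells/well with test compound added, and each well also received FOH or GGOH from ethanol stocks at a fixed 20 μM. After 4 days, growth was read by MTT.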

Human FPPS = molecular target: T1, Human FPPS (Homo sapiens, UniProt P14324); test: Human FPPS inhibition; type: biochemical
T1 sequence (P14324 1-419): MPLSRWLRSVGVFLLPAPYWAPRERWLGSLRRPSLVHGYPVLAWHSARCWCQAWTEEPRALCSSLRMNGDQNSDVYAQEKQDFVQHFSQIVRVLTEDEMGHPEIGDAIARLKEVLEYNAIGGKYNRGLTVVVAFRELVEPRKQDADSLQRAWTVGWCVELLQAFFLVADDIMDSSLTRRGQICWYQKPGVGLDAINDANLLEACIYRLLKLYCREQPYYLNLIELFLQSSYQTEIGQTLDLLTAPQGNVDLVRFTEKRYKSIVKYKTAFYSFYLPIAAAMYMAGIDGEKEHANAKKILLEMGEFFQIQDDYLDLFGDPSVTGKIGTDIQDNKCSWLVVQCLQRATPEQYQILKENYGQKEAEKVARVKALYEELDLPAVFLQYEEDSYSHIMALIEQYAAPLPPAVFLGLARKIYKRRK
Procedure, shortened: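 Recombinant human FPPS condensed geranyl diphosphate with isopentenyl diphosphate, followed by a continuous spectrophotometric phosphate-release assay. Buffer was 50 mM Tris-HCl, 1 mM MgCl2, pH 7.4. Enzyme and test compound were preincubated 30 min at 20°C. IC50 came from a dose-response curve fit.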

[3] = test system: human tumor cell lines: MCF-7, NCI-H460 and SF-268; test: Tumor cell growth inhibition; type: cell-based
Procedure, shortened: as §1

[4] = mouse fetal metatarsal, Figure 8a

SMILES	IC50 (MCF-7)	rescue from growth inhibition by GGOH [2]	IC50 (mouse fetal metatarsal; [4])	rescue from growth inhibition by FOH [2]	also measured
O=P(O)(O)C(O)(Cn1ccnc1)P(=O)(O)O [zoledronate]	~15 µM	only a partial rescue by GGOH	–	–	effect on MDA-MB-231 invasion (MDA-MB-231 cells): essentially no effect even at 10 μM; IC50 (mouse fetal metatarsal; Mus musculus): ~0.1 µM; displacement of bound 14C-labelled olpadronate [1]: far more effective in displacing this bound bisphosphonate than are the lipophilic species; reduction in tumor cell growth (tumor volume) (SK-ES-1 sarcoma cells): significant (p < 0.01) reduction in tumor cell growth versus control; reduced risk of cancer returning, or death (breast cancer patients): 36%
O=P(O)(O)C(O)(Cc1cccc(-c2cccc(NS(=O)(=O)c3ccc4ccccc4c3)c2)c1)P(=O)(O)O [BPH-675]	–	almost fully reversed by addition of 20 μM GGOH	~30 µM	FOH has no effect	FPPS inhibition (in words) (Human FPPS): very weak
CC(C)=CCCC(C)=CCC(CC=C(C)CCC=C(C)C)(P(=O)(O)O)P(=O)(O)O [1,1-digeranylmethylene bisphosphonate, reference compound]	–	rescue by GGOH	–	–	–
NCCC(O)(P(=O)(O)O)P(=O)(O)O [pamidronate]	~140 µM	–	–	–	–
CCCCCCCCCCCCOc1ccc[n+](CC(P(=O)(O)O)P(=O)(O)O)c1 [BPH-716]	–	–	~1.3 µM	–	activity in the cell assays compared with BPH-715 ([3]; growth inhibition and Matrigel invasion assays): about the same activity as BPH-715
CCCCCCCCCCOc1ccc[n+](CC(P(=O)([O-])O)P(=O)(O)O)c1 (centres unmarked) [BPH-715]	–	no rescue by either FOH or GGOH	2.9 µM and ~2.9 µM	no rescue by either FOH or GGOH	weight loss or other adverse effect (SK-ES-1 sarcoma cells): no weight loss or other adverse effect observed; IC50 in tumor cell growth inhibition, fold lower than zoledronate ([3]; versus zoledronate): ~ 100 fold
